Data set [1] deals with Canis familiaris. Put plainly: The compound was tested for antiarrhythmic activity in infarcted conscious dog through iv. In kind it is functional. The note with it: Canis lupus familiaris, Heart. The method, boiled down: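 Beagle dogs of both sexes, 10-14 kg, coronary ligature under pentobarbital (30 mg/kg iv) with artificial ventilation. Next day, dogs without spontaneous arrhythmia get epinephrine 2-10 µg/kg iv (ear vein). Compound then given iv. ECG at 5-180 min, with epinephrine re-challenge at each time. Maximal ectopic beats/min counted before and after each dose, in 2-4 dogs.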

Data set [2] relates to Canis familiaris. The experiment in a line: Antiarrhythmic activity ( protection against epinephrine induced ventricular fibrillation ) in post infarcted conscious dog administered iv. The settings on record: Canis lupus familiaris, Heart. In kind it is functional.
The species entered for data set [3] is Mus musculus. Put plainly: The compound was tested for effective concentration (intradermal injection) that caused local anesthesia in 50% of mice by tail-clip method. It is filed as functional, organism-based. The method, boiled down:
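Tail-clip test in albino CF1 mice of both sexes, 18-20 g. Intradermal tail injection of 0.1 mL/mouse about 1 cm from the root.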

The test system of data set [4] is Mus musculus. The experiment in a line: Antiarrhythmic activity ( protection against aconitine induced initial arrhythmia ) in anesthetized mouse administered perorally. The settings on record: Heart, po. It is filed as functional. The method, boiled down:
(§1)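 Albino CF1 mice of both sexes, 20-22 g, pentobarbital-anesthetized (60 mg/kg ip), lead II ECG. Dosing iv (caudal vein) 2 min or orally 60 min before aconitine infusion, 8 µg/mL at 0.32 mL/min for 3 min. ECG read every 10 s. Endpoint is time to initial arrhythmia and to ventricular tachycardia. Ten mice per dose; probit analysis.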

Data set [5] deals with Mus musculus. Put plainly: Antiarrhythmic activity ( protection against aconitine induced initial arrhythmia ) in anesthetized mouse administered through iv. The settings on record: Heart. In kind it is functional. The method, boiled down: as §1
The subject of data set [6] is Mus musculus. Put plainly: Antiarrhythmic activity ( protection against aconitine induced ventricular tachycardia) in anesthetized mouse administered perorally. In kind it is functional. The settings on record: Heart, po. The method, boiled down:
as §1

Data set [7] deals with Mus musculus. Put plainly: Antiarrhythmic activity ( protection against aconitine induced ventricular tachycardia) in anesthetized mouse administered through iv. It is filed as functional. The settings on record: Heart. The method, boiled down: as §1
Data set [8] can be described thus: The compound was tested for acute toxicity when given intraperitoneally in mouse. The note with it: in vivo, ip. It is filed as organism-based. The method, boiled down:
(§2)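 Albino CF1 mice of both sexes, 18-20 g, dosed intraperitoneally; survivors observed for 1 week; ten mice per dose. LD50 derived by probit method, confidence limits at p = 0.05.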

The species entered for a further data set is Oryctolagus cuniculus. Put plainly: Tested in vitro for antiarrhythmic activity in isolated rabbit atria. The note with it: Heart. In kind it is functional. The method, boiled down: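 Atria from New Zealand rabbits in oxygenated Ringer-Locke at 29 °C, paced with 10-ms, 10-V rectangular pulses at rising frequency to find the maximum driven frequency. This was remeasured before and 10, 15 and 20 min after drug addition. Dose-response curves on the same tissue, repeated 3-5 times. EC values by probit.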

Data set [9] has as its system Rattus norvegicus. Put plainly: The compound was tested for activity on heart rate in anesthetized rat when induced through femoral vein (iv) at dose of 1 mg/kg. It is filed as functional. The method, boiled down:
(§3)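 Heart rate in anesthetized rats, given iv (femoral vein) or into the portal vein. Rate recorded a few seconds before drug administration.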

In data set [10] the test system is Rattus norvegicus. The experiment in a line: The compound was tested for activity on heart rate in anesthetized rat when induced through portal vein (ipv) at dose of 1 mg/kg. In kind it is functional. The method, boiled down: as §3
Data set [11] relates to Rattus norvegicus. The experiment in a line: The compound was tested for blood electrolyte K+ in rat serum when induced through femoral vein (iv) at dose of 5 mg/kg. It is filed as functional. The method, boiled down:
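Sprague-Dawley rats of both sexes, 140-150 g. Serum K+ measured by flame photometry 1 h after iv dosing. Five rats per dose.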

Data set [12] deals with Rattus norvegicus. The experiment in a line: Antiarrhythmic activity ( protection against CaCl2 induced ventricular fibrillation ) in conscious rat administered intravenously. In kind it is functional. The note with it: Heart, iv. The method, boiled down: (§4)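 Sprague-Dawley albino rats, 180-200 g, conscious or urethane-anesthetized (2.8 g/kg sc). Compound given via caudal or portal vein 2 min, or orally 60 min, before rapid iv 8% CaCl2 at 1 mL/kg. Lead II ECG monitored for fibrillation within 10 min. Five to ten rats per dose.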

The subject of data set [13] is Rattus norvegicus. Put plainly: Antiarrhythmic activity ( protection against CaCl2 induced ventricular fibrillation ) in conscious rat administered orally (po). It is filed as functional. The settings on record: Heart. The method, boiled down:
as §4

In data set [14] the test system is Rattus norvegicus. Put plainly: Antiarrhythmic activity (protection against CaCl2 induced ventricular fibrillation) in anesthetized rat administered through portal vein (ipv). It is filed as functional. The note with it: Heart. The method, boiled down: as §4
Data set [15] deals with Rattus norvegicus. The experiment in a line: The compound was tested for antiarrhythmic activity ( protection against CaCl2 induced ventricular fibrillation ) in anesthetized rat. The note with it: Heart. It is filed as functional. The method, boiled down: as §4
Data set [16] in a line: The compound was tested for acute toxicity when given intravenously in rat. It is filed as organism-based. The note with it: in vivo, iv. The method, boiled down: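 Sprague-Dawley rats of both sexes, 120-140 g, dosed intravenously; survivors observed for 1 week. LD50 derived by probit method, confidence limits at p = 0.05.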
The test system of data set [17] is Rattus norvegicus. Put plainly: Antiarrhythmic activity ( protection against CaCl2 induced ventricular fibrillation ) in anesthetized rat administered intravenously. In kind it is functional. The settings on record: Heart, iv. The method, boiled down: as §4
A short description of data set [18]: The compound was tested for acute toxicity when given intraperitoneally in mouse. In kind it is organism-based. The note with it: in vivo, ip. The method, boiled down: as §2

In brackets after ≈: the same amount, converted by molar mass.

On to `CCN(CC)CCCOc1ccccc1O/C(=C/c1ccccc1)C(C)=O`, for which the ED50 (usually the dose at which the effect has come halfway, by size or by number of responders) in the data set on Canis familiaris [1] was 1 mg/kg; in the data set with Canis familiaris [2], 1 mg/kg; with Mus musculus [4], 82 mg/kg; with Mus musculus [5], 4.3 mg/kg; in the data set with Mus musculus [6], 83 mg/kg; in the data set on Mus musculus [7], 4.9 mg/kg. For the same compound, the 50% effective dose (ED50) in the data set with Rattus norvegicus [12] is 0.3 mg/kg; in the data set with Rattus norvegicus [13], 35 mg/kg; in the data set on Rattus norvegicus [14] it was 0.6 mg/kg; in the data set with Rattus norvegicus [15], 0.18 mg/kg. Besides, the midpoint of the response in the data set filed under Mus musculus [3], the EC50, lay at 0.0099 µg/mL (≈ 0.0269 µM). Further, the 50% lethal dose (LD50) (commonly the dose at which mortality reaches 50%) in data set [8] is 95 mg/kg; in [16], 11.1 mg/kg. Moreover, it took 0.41 µg/mL (≈ 1.12 µM) to reach the 30% level in the data set listed under Oryctolagus cuniculus (EC30). Moreover, the Activity in the data set with Rattus norvegicus [9] was -6%; in the data set with Rattus norvegicus [10] it was 4%; in the data set with Rattus norvegicus [11] it was -8%.
In [8], `CC(=O)/C(=C\c1ccccc1)Oc1cc(Cl)ccc1OCCN1CCCCC1` gave an LD50 of 185 mg/kg. Further, the concentration for an effect of 30% (EC30) (as a rule, the concentration needed for an effect of 30%) in the data set listed under Oryctolagus cuniculus was 3 µg/mL (≈ 7.5 µM). In the data set with Rattus norvegicus [17], this compound displayed an ED50 of 0.9 mg/kg.
In turn, `CCN(CC)CCOc1ccccc1OCC(C)O` (stereo unspecified) had a 50% lethal dose (LD50) in data set [18] of 187 mg/kg. For the same compound, in the data set listed under Oryctolagus cuniculus, the EC30 was 15 µg/mL (≈ 56.1 µM). For the same compound, it took a dose of 7.1 mg/kg to reach the 50% effect level in the data set with Rattus norvegicus [17] (ED50).
The like results for `CCN(CC)CCOc1ccccc1OCC(C)=O` were, in that order, 125 mg/kg, 15 µg/mL (≈ 56.5 µM) and 7 mg/kg.
For the compound `CC(=O)/C(=C\c1ccccc1)Oc1ccccc1OCCN1CCCC1`, the LD50 in [18] was found to be 45 mg/kg. In the data set listed under Oryctolagus cuniculus, this compound returned a concentration for an effect of 30% (EC30) of 3 µg/mL (≈ 8.54 µM). The compound further returned a median effective dose (ED50) in the data set with Rattus norvegicus [17] of 1 mg/kg.
The compound `CCN(CC)CCOc1ccccc1O/C(=C/c1ccccc1)C(C)O` (stereo unspecified) showed an LD50 in data set [8] of 110 mg/kg. Besides, the EC30 in the data set filed under Oryctolagus cuniculus was 1.9 µg/mL (≈ 5.34 µM). This compound returned an ED50 with Rattus norvegicus [17] of 1.5 mg/kg.
Regarding `CCN(CC)CCOc1ccccc1O/C(=C/c1ccccc1)C(=O)c1ccccc1`, the 50% lethal dose (LD50) in data set [18] came to 125 mg/kg. The same compound showed an EC30 in the data set filed under Oryctolagus cuniculus of 2.8 µg/mL (≈ 6.74 µM).
Take `CC(=O)/C(=C\c1ccccc1)Oc1ccccc1OCCCN(C(C)C)C(C)C`: the LD50 in data set [8] amounted to 60 mg/kg; in [16], 11.4 mg/kg. In the data set listed under Oryctolagus cuniculus, this compound registered a 30% effect concentration (EC30) of 0.32 µg/mL (≈ 0.809 µM). The 50% effective dose (ED50) in the data set with Rattus norvegicus [17] was determined as 0.1 mg/kg.
On to `CC(=O)/C(=C\c1ccccc1)Oc1ccc(OCC(O)CNC(C)(C)C)cc1` (stereo unspecified), for which it took 2.8 µg/mL (≈ 7.3 µM) to reach the 30% level in the data set listed under Oryctolagus cuniculus (EC30). In addition, the ED50 in the data set with Rattus norvegicus [17] was 3.5 mg/kg.
For `CC(=O)/C(=C\c1ccccc1)Oc1ccccc1OCCCN(C)C`, the values for the LD50 in data set [8] and in data set [16] were 110 mg/kg and 13.5 mg/kg, respectively. In addition, the 30% effect level in the data set filed under Oryctolagus cuniculus (EC30) was put at 3 µg/mL (≈ 8.84 µM).
Regarding `CC(=O)/C(=C\c1ccccc1)Oc1ccccc1OCCCN1CCN(C)CC1`, the 50% lethal dose (LD50) came out at 125 mg/kg in data set [8] and 23.9 mg/kg in [16]. The same compound displayed a 30% effect concentration (EC30) in the data set filed under Oryctolagus cuniculus of 1.3 µg/mL (≈ 3.3 µM).
Consider `CC(=O)/C(=C\c1ccccc1)Oc1ccccc1OCCN1CCOCC1`, for which the median lethal dose (LD50) in [8] was determined as 180 mg/kg; in [16], 30 mg/kg. The same compound had a 30% effect concentration (EC30) in the data set listed under Oryctolagus cuniculus of 6 µg/mL (≈ 16.3 µM). In the data set on Rattus norvegicus [17], the ED50 worked out at 5 mg/kg.
In the case of `CC(=O)/C(=C\c1ccccc1)Oc1ccccc1OCC(C)N(C)C` (stereo unspecified), in [8], the LD50 worked out at 45 mg/kg. The same compound came in with a concentration for an effect of 30% (EC30) in the data set filed under Oryctolagus cuniculus of 2 µg/mL (≈ 5.89 µM). In addition, the 50% effect level with Rattus norvegicus [17] (ED50) was put at a dose of 0.9 mg/kg.
With `CC(=O)/C(=C\c1ccccc1)Oc1ccccc1OCCCNC(C)(C)C`, the LD50 in [8] is 63 mg/kg; in data set [16], 12.5 mg/kg. In addition, it took 2.3 µg/mL (≈ 6.26 µM) to reach the 30% level in the data set filed under Oryctolagus cuniculus (EC30).

Values taken from ChEMBL document CHEMBL1123881, “Synthesis and antiarrhythmic activity of new 3-[2-(omega-aminoalkoxy)phenoxy]-4-phenyl-3-buten-2-ones and related compounds” (J Med Chem, 1987).
